{"data": "Measured values collected from several papers", "observed": "cell growth or viability", "note": "Lines come from different studies, so protocols differ."}
{"SMILES": "NC1CCC(CC2CCC(NC(=O)c3cc4[nH]ccc4cc3Cl)CC2)CC1 (stereo not drawn)", "cell line": "HEK-293T", "conditions": "100 µM, 24 h", "measurement": "viability", "result": "< 50%"}
{"SMILES": "CCOP(=O)(OCC)[C@@H]1C[C@@H](n2cc(Cn3cc(C)c(=O)[nH]c3=O)nn2)ON1C (racemic)", "cell line": "human T-lymphocyte", "conditions": "72 h", "measurement": "CC50", "result": "> 250 µM"}
{"SMILES": "CC[C@@H](C)[C@H](N)C(=O)N1Cc2ccccc2C1", "cell line": "HEK-293T", "assay": "ATP luminescence", "conditions": "60 µM", "measurement": "viability", "result": "73%"}
{"SMILES": "CCOP(=O)(OCC)[C@@H]1C[C@H](n2cc(Cn3ccc(=O)[nH]c3=O)nn2)ON1C (racemic)", "cell line": "human T-lymphocyte", "conditions": "72 h", "measurement": "CC50", "result": "> 250 µM"}
{"SMILES": "COc1ccc2c(c1)c1c(n2CO)CN2CCc3cc(OC)c(OCc4ccc(F)cc4)cc3C2C1 (stereo not drawn)", "cell line": "HepG2", "conditions": "10 µM, 24 h", "measurement": "viability", "result": "104%"}
{"SMILES": "CCCCCCn1c(-c2cccc(Cl)c2)n[nH]c1=S", "cell line": "HepG2", "assay": "resazurin", "conditions": "100 µM, 24 h", "measurement": "viability", "result": "75%"}
{"SMILES": "N[C@@H](CC(=O)N1CCN(C(c2ccc(F)cc2)c2ccc(F)cc2)CC1)C(=O)N1Cc2ccccc2C1", "cell line": "HEK-293T", "assay": "ATP luminescence", "conditions": "60 µM", "measurement": "viability", "result": "41%"}
{"SMILES": "COc1cc2c(cc1O)[C@@H](Cc1ccc(O)cc1)[N+](C)(C)CC2", "cell line": "Huh-7", "assay": "MTT", "measurement": "CC50", "result": "> 318 µM"}
{"SMILES": "CCOP(=O)(OCC)[C@@H]1C[C@@H](n2cc(-c3ccc(F)cc3F)nn2)ON1C (racemic)", "cell line": "human T-lymphocyte", "conditions": "72 h", "measurement": "CC50", "result": "≥ 250 µM"}
{"SMILES": "O=C(NCCc1c[nH]c2ccc(F)cc12)c1cc2[nH]ccc2cc1Cl", "cell line": "HEK-293T", "conditions": "100 µM, 24 h", "measurement": "viability", "result": "< 50%"}
{"SMILES": "COc1ccc(CCN2CCC(Nc3nc4ccccc4n3Cc3ccc(F)cc3)CC2)cc1", "cell line": "HepG2", "assay": "resazurin", "conditions": "50 µM, 24 h", "measurement": "viability", "result": "20%"}
{"SMILES": "COc1cc2c(cc1OCc1ccccc1F)C1Cc3c(n(CO)c4ccccc34)CN1CC2 (stereo not drawn)", "cell line": "HepG2", "conditions": "20 µM, 24 h", "measurement": "viability", "result": "83.6%"}
